Screening data: PubChem BioAssay, The Scripps Research Institute Molecular Screening Center
CHO-K1 Ca antag – counter-screen for M1 antagonists: effect in parental CHO-K1 cells; ATP-induced calcium, Fluo-8 fluorescence; inhibition, % at 3 µM; hit rate 0.6% among 360,000; AID 602250;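 active = inhibition above a per-plate cutoff, the plate's mean sample inhibition plus 3 SD, cut at about 24% in these data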
CHO-K1 Ca PAM – nonselective activator or artifact in parental CHO-K1 calcium assay | hit rate 0.02% among 360,000 | AID 602247 | activation, % at 3 µM | ATP EC20, Fluo-8 calcium fluorescence; 0% at ATP EC20, 100% at ATP max;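 active = activation above the run cutoff, the mean activation of all test compounds plus 3 SD, cut at about 40% in these data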;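 also: peak over basal fluorescence ratio in a 140 s read after ATP addition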
OX1R antag-1 – OX1R (human) antagonism. O43613. hit rate 1.8% among 330,000. OX1R-expressing cells, FRET antagonist read-out. inhibition, % at 6.6 µM; in the data active = inhibition mostly above about 38%, no sharp cut-off; inactive = mostly below about 40%
Target sequence (O43613 whole entry, looked up): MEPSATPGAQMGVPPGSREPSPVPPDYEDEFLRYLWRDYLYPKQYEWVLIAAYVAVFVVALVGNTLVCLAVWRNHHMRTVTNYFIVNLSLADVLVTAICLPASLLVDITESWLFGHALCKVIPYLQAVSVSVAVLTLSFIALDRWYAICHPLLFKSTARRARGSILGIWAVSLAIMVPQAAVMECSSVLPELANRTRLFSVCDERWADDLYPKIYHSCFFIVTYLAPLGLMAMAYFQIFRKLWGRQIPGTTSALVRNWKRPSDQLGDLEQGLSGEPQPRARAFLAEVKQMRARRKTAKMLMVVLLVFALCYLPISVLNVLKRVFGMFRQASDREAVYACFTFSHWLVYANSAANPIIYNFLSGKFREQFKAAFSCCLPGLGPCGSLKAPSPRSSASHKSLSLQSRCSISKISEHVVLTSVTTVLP
CHO parental Ca – signal in parental CHO cells, OX1R antagonist counter-screen | parental CHO-K1, ATP-induced calcium, Fluo-8 fluorescence | inhibition, % at 5.6 µM | hit rate 0.63% among 330,000;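 active = inhibition above that plate's mean sample inhibition plus 3 SD, cut at about 26% in these data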
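Assay system: parental CHO cells; Read-out basis: percent inhibition of ATP-evoked calcium rise, normalized to controls; Benchmarks: ATP and no-ATP DMSO wells; Compound dosing: single nominal dose of 5.6 µM per compound; Signal: Fluo-8 calcium dye fluorescence; Also added: ATP as calcium-mobilizing challenge; Repeats: singlicate.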
CHO-K1 Ca ag – nonselective activator or artifact in parental CHO-K1 cells; Fluo-8 calcium fluorescence; scaled to maximal ATP response, vehicle zero; activation, % at 3 µM; hit rate 0.48% among 360,000; in the data active = activation above about 15%;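 also: untransfected CHO-K1 host cells lacking M1 receptor as counterscreen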
OX1R antag-2 – human HCRTR1 antagonism; O43613; CHO/OX1R cells, Fluo-8 calcium fluorescence, orexin A; inhibition, % at 5 µM; hit rate 0.43% among 330,000; AID 434989;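 active = inhibition above its plate's threshold, mean inhibition of all tested compounds on the plate plus 3 SD, cut at about 37% in these data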
A number is an active result; - = inactive; . = no result shown. In the library only some 2.9% were active in any assay of this set; here they are far more common.

SMILES	CHO-K1 Ca antag	CHO-K1 Ca PAM	OX1R antag-1	CHO parental Ca	CHO-K1 Ca ag	OX1R antag-2
COc1ccc(/C=C/C(=O)OCC(=O)NC2CCCC(C)C2C)cc1S(=O)(=O)N1CCOCC1 (centres undefined)	-	-	-	-	-	-
CCn1c(=O)c(=O)[nH]c2cc(C(=O)NC(C)c3ccc(S(N)(=O)=O)cc3)ccc21 (centres undefined)	-	-	-	-	-	-
O=S(=O)(c1ccccc1)N(CC1CO1)c1cccc2ccccc12 (centres undefined)	-	-	67	-	-	-
O=C(Nc1cccc(-c2nc3ncccc3o2)c1)c1ccccc1	-	-	56.0	-	-	-
CCCC(=O)N(Cc1cc(=O)[nH]c2ccccc12)c1ccc(C)cc1C	-	-	.	.	-	.
O=S(=O)(c1cccc(Cn2nnc(-c3ccccc3)n2)c1)N1CCOCC1	-	-	-	-	16	-
N#CC(C#N)=C1C=C2C=C(N3CCCCCC3)CCC2CC1 (centres undefined)	102	-	.	.	939	.
O=C(CN(C1CCCCC1)S(=O)(=O)c1ccc(Cl)cc1)N1CCOCC1	27	-	-	-	-	-
O=C(CSc1nc2ccccc2o1)Nc1ccccc1N1CCOCC1	-	-	-	-	-	-
COc1ccccc1C(=O)C1Nc2ccccc2-c2nnc(SC)nc2O1 (centres undefined)	-	-	50	-	-	-
CCN(CCCNC(=O)CCc1nc(-c2ccc(OC)cc2)no1)c1cccc(C)c1	-	-	54.6	-	-	-
CC1=[N+](C)c2c(ccc3cccnc23)C1(C)C	34	-	.	.	16	.
Cc1noc(C)c1C(=O)OCC(=O)Nc1ccccc1C(=O)NC(C)c1ccccc1 (centres undefined)	-	49	-	-	-	-
CC(=O)Nc1ccc(-c2ccnc3c2CC(C)(C(=O)NCc2ccc(N(C)C)cc2)O3)cc1 (centres undefined)	-	-	.	.	-	.
Cc1cccc(C)c1OCC(O)Cn1ccnc1C (centres undefined)	26	-	-	-	-	-
CC(CCc1ccccc1)NC(=O)COC(=O)c1cccnc1Cl (centres undefined)	-	-	-	-	-	-
O=C(NC1CCCC1)C(c1cccnc1)N(CCc1ccccc1)C(=O)c1ccco1 (centres undefined)	-	-	57	-	-	-
CN(C(=O)C1CCCN(c2ncnc3c2nc2n3CCCCC2)C1)c1cccc(Cl)c1 (centres undefined)	-	-	40.3	-	-	-
CC(=O)OCC1O[C@@H](O[C@@H]2C[C@H]3C(C)(C)[C@H](OC(C)=O)CC[C@]3(C)[C@H]3CC[C@]45C[C@]4(CC[C@H]5[C@@H](C)C[C@@H](O)[C@H](O)C(C)(C)O)[C@@]32C)[C@H](O)[C@@H](O)[C@@H]1O (some centres undefined)	.	.	-	100	.	67
O=c1[nH]c(CSc2nc3ccccc3[nH]2)nc2c1cnn2-c1ccccc1	-	-	106	52	-	90
O=C(CCS(=O)(=O)c1ccc(Br)cc1)Nc1ccccn1	24	-	-	-	-	-
COc1cccc(-c2c(C(=O)N/N=C/c3cccs3)nnn2-c2nonc2N)c1	-	-	-	-	32	-
Cc1cccn2c(=O)c3cc(C(=O)NCCc4ccccc4)c(=N)n(CCCn4ccnc4)c3nc12	-	-	59	-	-	-
Cc1ccc(CN2CCC(C)(Oc3ccc(Cl)cc3)C2)cc1 (centres undefined)	-	-	.	.	-	.
CCSc1nnc(-c2cc(Br)ccc2N=Cc2c(C)[nH]n(-c3ccccc3)c2=O)c(=O)[nH]1	-	-	75.4	-	-	-
SMILES	CHO-K1 Ca antag	CHO-K1 Ca PAM	OX1R antag-1	CHO parental Ca	CHO-K1 Ca ag	OX1R antag-2
COc1ccc2cc3cc(C(=O)NCCc4ccc(OC)c(OC)c4)oc3nc2c1	-	-	-	-	-	-
CC(=O)Nc1ccc2nc(CN3CCC(CO)(CCc4ccccc4)CC3)ccc2c1	-	-	-	-	-	-
CN(C)S(=O)(=O)Oc1ccc(C(=O)Nc2cccc(C(F)(F)F)c2)cc1	-	-	51	53	-	-
Cc1cc(CSc2ccccc2)ccc1NC(=O)COc1ccccc1	-	-	-	-	-	-
O=C(OCC(=O)N1CCCCC1)c1cc(=O)[nH]c2ccccc12	-	-	-	-	-	-
Cc1ccc(S(=O)(=O)Nc2ccc(NC(=O)Nc3cccc(C(F)(F)F)c3)cc2)cc1	-	-	-	-	-	-
CCNc1nc(Oc2ccc(C(=O)OC)cc2)nc(N(C)C)n1	-	-	-	-	-	-
O=C(OCC#CCSc1nnc(-c2ccncc2)o1)c1cccs1	-	-	-	-	17	-
O=C(c1ccc(CS(=O)c2ccc(F)cc2)o1)N1CCN(C2CCCCC2)CC1 (centres undefined)	-	-	-	-	-	-
CCOC(=O)Cc1csc(NS(=O)(=O)c2ccc([N+](=O)[O-])cc2)n1	-	-	-	-	-	-
CN(C)c1ccc(/C=C/C(=O)c2ccc(O)cc2)cc1	25.1	-	.	.	53.0	.
COc1cccc(N2CCN(c3ccc(N4C(=O)CCC4=O)cc3[N+](=O)[O-])CC2)c1	-	-	-	32.9	-	-
CCCCNC(=O)c1sc(=S)n2c1[nH]c(=O)c1ccccc12	-	-	52.1	-	-	-
Nc1nonc1-n1nnc(C(=O)N/N=C/c2cccc(F)c2)c1-c1ccc2c(c1)OCO2	-	-	-	-	-	-
CCOc1ccccc1C(=O)Nc1cccc2ccccc12	-	-	53	-	-	-
O=C(NC(=S)NCCc1ccccc1)c1cccc(Cl)c1	-	-	-	-	-	-
CCN(CC(=O)Nc1ccccc1C(F)(F)F)C(=O)CN1C(=O)NC2(CCCCC2)C1=O	27	-	-	-	-	-
C[n+]1ccn(CC(=O)c2cccs2)c1	-	-	-	-	-	-
CC(=O)Nc1ccc(SC[C@H](Cc2ccccc2)N2CC[C@@H](C(C)(C)C)CCC2=O)cc1	-	-	-	-	-	-
N=C1/C(=C/c2coc3ccccc3c2=O)C(=O)N=C2SC(c3ccco3)=NN12	33.6	-	-	-	62.8	-
CC(C)COC(=O)c1cccc2c1-c1ccccc1/C2=N\O	-	-	-	41	-	-
CC(=O)NCc1nc2ccccc2n1Cc1ccccc1F	24	-	-	-	-	-
CCCCCCC[C@@H](C/C=C/CCC(=O)N(C)C/C(=C/Cl)C/C(=C\C(=O)N1CC(OC)=CC1=O)OC)OC	-	-	42	-	-	57
CN(CC(=O)Nc1ccc(F)cc1)C(=O)CSc1nc2ncc(Cl)cc2[nH]1	-	-	-	-	-	-
CCOc1cc(/C=C/C(=O)N(CC)CC(=O)NCc2cccs2)cc(Cl)c1OC	-	-	-	-	-	-
O=C(Nc1cccnc1)c1ccc2c(c1)C(=O)N(CC1CCCO1)C2=O (centres undefined)	-	-	73.3	-	-	-
CN(C)S(=O)(=O)c1cccc2nsnc12	-	-	35	-	-	-
CCOCCCn1c(SCc2ccccc2)nnc1-c1ccncc1	-	-	-	-	-	-
Cn1c(SCCN2CCCC2)nnc1C1CCN(S(=O)(=O)c2cccc(F)c2)CC1	-	-	-	-	-	-
